In article PMC9298202 (Chemmedchem, 2021):
Where two headings read alike, the source gives them in different places.

Key:
Format in all cases: cell-based
J774.2 macrophages = experiment: Cytotoxicity in J774.2 macrophages; conditions: read-out: Toxicity in macrophages IC50
Vero cells = experiment: Cytotoxicity in Vero cells; conditions: read-out: Vero cells toxicity IC50
Summary of the method: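 Vero cells were grown in RPMI + 10% inactivated FBS at 37 °C in humidified 5% CO2. They were resuspended at 1×10^5 cells/mL, cultured 2 days, then given fresh medium with test compound for 72 h. Viability was read by flow cytometry. IC50 was derived by linear regression from Kc values; results average four determinations.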

[1] = system: Leishmania infantum promastigote forms; experiment: In vitro activity on promastigote; conditions: for Selectivity index Promastigote forms: L. infantum, IC50 macrophages toxicity/IC50 activity; for IC50: Leishmania infantum, read-out: Activity IC50 Promastigote forms
[2] = system: Leishmania braziliensis promastigote forms; experiment: In vitro activity on promastigote; conditions: for Selectivity index Promastigote forms: L. braziliensis, IC50 macrophages toxicity/IC50 activity; for IC50: Leishmania braziliensis, read-out: Activity IC50 Promastigote forms
Summary of the method: (§1)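 Extracellular promastigotes were tested at 1, 10, 25 and 200 µM, and IC50 was derived by linear regression from Kc values, averaging four determinations.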

[3] = system: Leishmania braziliensis amastigote forms; experiment: In vitro activity on amastigote; conditions: for Selectivity index Amastigote forms: L. braziliensis, IC50 macrophages toxicity/IC50 activity; for IC50: Leishmania braziliensis, read-out: Activity IC50 Amastigote forms
Summary of the method: (§2)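 J774.2 macrophages were infected with promastigotes, which became intracellular amastigotes within 1 day; test compounds were then added. IC50 came from linear regression of Kc values at 1, 10, 25 and 200 µM, averaging four determinations.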

[4] = system: Leishmania donovani promastigote forms; experiment: In vitro activity on promastigote; conditions: for Selectivity index Promastigote forms: L. donovani, IC50 macrophages toxicity/IC50 activity; for IC50: Leishmania donovani, read-out: Activity IC50 Promastigote forms
Summary of the method: as §1

[5] = system: Trypanosoma cruzi SN3 epimastigote forms; experiment: Epimastigote assay, T. cruzi SN3; conditions: for Selectivity index Epimastigote forms: T. cruzi SN3, IC50 Vero cell toxicity/IC50 activity; for IC50: Trypanosoma cruzi, read-out: Activity IC50 Epimastigote forms
Summary of the method: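 SN3 epimastigotes (Rhodnius prolixus isolate, Colombia) were grown at 28 °C in Grace's Insect Medium + 10% inactivated FBS. Exponential-phase cells were plated at 5×10^4 parasites/well with test compound in MTL medium at 100, 50, 25, 12,5 and 6,25 µM. Counts after 72 h used a Neubauer chamber. IC50 came from linear regression of Kc values; SI = Vero IC50/epimastigote IC50.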

[6] = system: Trypanosoma cruzi SN3 amastigote forms; experiment: Amastigote assay, T. cruzi SN3; conditions: for Selectivity index Amastigote forms: T. cruzi SN3, IC50 Vero cell toxicity/IC50 activity; for IC50: Trypanosoma cruzi, read-out: Activity IC50 Amastigote forms
Summary of the method: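 Vero cells in RPMI + 10% inactivated FBS (37 °C, 5% CO2) were seeded at 1×10^4 cells/well on coverslips for 2 days. They were infected 10:1 with SN3 metacyclic forms, obtained by 12-day culture of epimastigotes at 28 °C in modified Grace's medium (~40% metacyclic). After 24 h, cells were washed and exposed to 6.25–100 µM for 72 h. Giemsa-stained amastigotes were counted; IC50 from four determinations; SI used Vero IC50.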

[7] = system: Trypanosoma cruzi SN3 trypomastigote forms; experiment: Trypomastigote activity, T. cruzi SN3; conditions: for Selectivity index Trypomastigote forms: T. cruzi SN3, IC50 Vero cell toxicity/IC50 activity; for IC50: Trypanosoma cruzi, read-out: Activity IC50 Trypomastigote forms
[8] = system: Leishmania infantum amastigote forms; experiment: In vitro activity on amastigote; conditions: for Selectivity index Amastigote forms: L. infantum, IC50 macrophages toxicity/IC50 activity; for IC50: Leishmania infantum, read-out: Activity IC50 Amastigote forms
[9] = system: Leishmania donovani amastigote forms; experiment: In vitro activity on amastigote; conditions: for Selectivity index Amastigote forms: L. donovani, IC50 macrophages toxicity/IC50 activity; for IC50: Leishmania donovani, read-out: Activity IC50 Amastigote forms
Summary of the method: as §2

[10] = J774.2 macrophages after 72 h of culture (Table 1)
[11] = Vero cells after 72 h of culture
[12] = Chlorocebus sabaeus, Vero, 72 h

| Compound | IC50 [1] | IC50 [2] | IC50 [3] | IC50 [4] | IC50 [5] | Selectivity index Promastigote forms [1] | IC50 (J774.2 macrophages; Mus musculus, J774.2, 72 h) | Selectivity index Promastigote forms [2] | Selectivity index Amastigote forms [3] | Selectivity index Promastigote forms [4] | Selectivity index Epimastigote forms [5] | IC50 (Vero cells; [12]) | also measured |
| --- | --- | --- | --- | --- | --- | --- | --- | --- | --- | --- | --- | --- | --- |
| N‐ [2‐(1H‐imidazol‐4‐yl)ethylamino]pyrazine [4 a] |  |  |  |  |  |  |  |  |  |  |  |  | IC50 (J774.2 macrophages; [10]): 21.9 ± 1.5 µM; IC50 (Vero cells; [11]): 31 ± 2.6 µM |
| c1ccc2c(NCCc3c[nH]cn3)ncnc2c1 [3 a, N ‐[2‐(1H‐imidazol‐4‐yl)ethyl]‐quinazolin‐4‐amine] | 27.7 ± 3 µM | 29.1 ± 2.3 µM | 18.9 ± 1.6 µM | 20.4 ± 2 µM | 25.9 ± 1.2 µM | 2 | 65.2 ± 3.3 µM | 2 | 3 | 3 | 4 | 112 ± 4.8 µM | Selectivity index Amastigote forms [6]: 17; IC50 [6]: 6.7 ± 0.8 µM; Selectivity index Trypomastigote forms [7]: 26; IC50 [7]: 4.3 ± 0.3 µM |
| Glucantime [reference compound] |  |  |  |  |  |  |  |  |  |  |  |  | IC50 (J774.2 macrophages; [10]): 15.2 ± 1 µM |
| 1‐[3‐(imidazol‐1‐yl)propylamino]pyridazine [1 b] |  |  |  |  |  |  |  |  |  |  |  |  | IC50 (J774.2 macrophages; [10]): 18.6 ± 1 µM; IC50 (Vero cells; [11]): 43.6 ± 2.7 µM |
| Clc1ccc(NCCCn2ccnc2)nn1 [1 d, N ‐(3‐(1H‐imidazol‐1‐yl)propyl)‐6‐chloropyridazin‐3‐amine] | 15.3 ± 0.5 µM | 13.5 ± 0.3 µM |  | 20.6 ± 2.3 µM | 11.8 ± 0.6 µM | 1 (1) | 19.3 ± 1.1 µM | 1 |  | 1 (1) | 3 (3) | 33.2 ± 2.8 µM |  |
| O=C(Cn1ccnc1[N+](=O)[O-])NCc1ccccc1 [BNZ, benznidazole, reference compound] |  |  |  |  | 15.8 ± 1.1 µM |  |  |  |  |  | 0.9 | 13.6 ± 0.9 µM | Selectivity index Amastigote forms [6]: 0.6; IC50 [6]: 23.3 ± 4.6 µM; Selectivity index Trypomastigote forms [7]: 2.2; IC50 [7]: 6.2 ± 0.7 µM |

The remaining compounds from weak to strong by IC50 [5], led by results:

| IC50 [1] | IC50 [2] | IC50 [3] | IC50 [4] | IC50 [5] | Compound | Selectivity index Promastigote forms [1] | IC50 (J774.2 macrophages; Mus musculus, J774.2, 72 h) | Selectivity index Promastigote forms [2] | Selectivity index Amastigote forms [3] | Selectivity index Promastigote forms [4] | Selectivity index Epimastigote forms [5] | IC50 (Vero cells; [12]) | also measured |
| --- | --- | --- | --- | --- | --- | --- | --- | --- | --- | --- | --- | --- | --- |
| 11.1 ± 0.4 µM | 17.8 ± 1.4 µM | 15 ± 0.9 µM | 52 ± 3.6 µM | 102 ± 4.1 µM | c1ccc2c(NCCCn3ccnc3)nncc2c1 [1 f, 1‐[3‐(imidazol‐1‐yl)propylamino]phthalazine] | 19 | 211 ± 10.3 µM | 12 | 14 | 4 | 1 | 156 ± 4.6 µM | Selectivity index Amastigote forms [8]: 20; IC50 [8]: 10.7 ± 0.7 µM; Selectivity index Amastigote forms [9]: 5; IC50 [9]: 44.7 ± 5.6 µM; Selectivity index Amastigote forms [6]: 3; IC50 [6]: 44.3 ± 2.7 µM; Selectivity index Trypomastigote forms [7]: 4; IC50 [7]: 40.8 ± 3.1 µM |
| 19.9 ± 1.4 µM | 5.8 ± 0.2 µM | 4.4 ± 0.3 µM | 4.4 ± 0.2 µM | 33.5 ± 1.6 µM | c1ccc2[nH]c(CCNc3nnc(NCCc4nc5ccccc5[nH]4)c4ccccc34)nc2c1 [2 a, N 1,N4‐bis[2‐(1H‐benzo[d]imidazol‐2‐yl)ethyl]phthalazine‐1,4‐diamine] | 1(1) | 18.7 ± 1 µM | 3 | 4 | 4 | 1 (1) | 38.7 ± 1.7 µM |  |
| 19.9 ± 1.1 µM | 28.1 ± 0.4 µM |  | 57.4 ± 4.1 µM | 30.5 ± 2.7 µM | Clc1ccc(NCCc2c[nH]cn2)nn1 [1 c, N ‐(2‐(1H‐imidazol‐4‐yl)ethyl)‐6‐chloropyridazin‐3‐amine] | 1 (1) | 17.1 ± 1.7 µM | 1 (1) |  |  | 1 (1) | 39.6 ± 0.9 µM |  |
| 24.5 ± 2.5 µM | 6.1 ± 0.5 µM | 5.3 ± 0.4 µM | 10.7 ± 0.4 µM | 30 ± 0.8 µM | Clc1nnc(NCCc2nc3ccccc3[nH]2)c2ccccc12 [2 b, N‐ [2‐(1H‐benzo[d]imidazol‐2‐yl)ethyl]‐4‐chlorophthalazin‐1‐amine] | 1(1) | 25.2 ± 1.7 µM | 4 | 5 | 2 | 1 (1) | 35 µM |  |
| 5.8 ± 0.3 µM | 3.7 ± 0.1 µM | 4.1 ± 0.3 µM | 3.8 ± 0.3 µM | 23.3 ± 0.7 µM | c1cnc(NCCCCCn2ccnc2)cn1 [4 d, N ‐(5‐(1H‐imidazol‐1‐yl)pentyl)pyrazin‐2‐amine] | 4 | 22 ± 1.7 µM | 6 | 5 | 6 | 2 (2) | 37.2 ± 1.2 µM | Selectivity index Amastigote forms [8]: 5; IC50 [8]: 4 ± 0.4 µM; Selectivity index Amastigote forms [9]: 11; IC50 [9]: 1.9 µM |
| 18.7 ± 1.4 µM | 14.7 ± 0.6 µM |  | 22.4 ± 1.3 µM | 20.1 ± 1.3 µM | c1ccc2c(NCCc3cn4ccccc4n3)nnc(NCCc3cn4ccccc4n3)c2c1 [2 c, N 1,N4‐bis(2‐(imidazo[1,2‐a]pyridin‐2‐yl)ethyl)phthalazine‐1,4‐diamine] |  | 2.4 ± 0.1 µM |  |  |  | 1 (1) | 19.6 ± 0.7 µM |  |
| 21.8 ± 2.3 µM | 26.6 ± 5.4 µM |  | 11.9 ± 0.7 µM | 19.6 ± 0.8 µM | Clc1nnc(NCCc2cn3ccccc3n2)c2ccccc12 [2 d, 4‐chloro‐N‐(2‐(imidazo[1,2‐a]pyridin‐2‐yl)ethyl)phthalazin‐1‐amine] |  | 2.4 ± 0.3 µM |  |  |  | 1 (1) | 23.8 ± 2.1 µM |  |
| 9.6 ± 0.8 µM | 10.7 ± 1.1 µM | 7.7 ± 0.5 µM | 7.4 ± 0.4 µM | 17.9 ± 1.1 µM | c1cnc(NCCCCn2ccnc2)cn1 [4 c, N ‐(4‐(1H‐imidazol‐1‐yl)butyl)pyrazin‐2‐amine] | 2 | 22.3 ± 2.3 µM | 2 | 3 | 3 | 2 (2) | 29.8 ± 1.6 µM | Selectivity index Amastigote forms [8]: 4; IC50 [8]: 5.8 ± 0.2 µM; Selectivity index Amastigote forms [9]: 4; IC50 [9]: 5.5 ± 0.3 µM |
| 10.2 µM | 14.5 ± 1.3 µM | 8.1 ± 0.4 µM | 9.6 ± 1.3 µM | 16.5 ± 0.6 µM | c1ccc2c(NCCc3c[nH]cn3)nncc2c1 [1 e, 1‐[2‐(1H‐imidazol‐4‐yl)ethylamino]phthalazine] | 6 | 63.9 ± 3.6 µM | 4 | 8 | 7 | 21 | 350 ± 7.7 µM | Selectivity index Amastigote forms [8]: 9; IC50 [8]: 7.4 ± 0.3 µM; Selectivity index Amastigote forms [9]: 6; IC50 [9]: 10.8 ± 1.1 µM; Selectivity index Amastigote forms [6]: 24; IC50 [6]: 14.7 ± 1.1 µM; Selectivity index Trypomastigote forms [7]: 22; IC50 [7]: 15.9 ± 1.2 µM |
